Reference: ChEMBL document CHEMBL4028864 (J Med Chem, 2017)

Legend:
MOLM-14 = test: Antiproliferative activity against human MOLM14 cells assessed as cell viability at 10 uM after 48 hrs by CellTiter-Glo luminescent assay relative to control; assay type: functional
KMS-12-BM = test: Antiproliferative activity against human KMS-12-BM cells assessed as cell viability at 10 uM after 48 hrs by CellTiter-Glo luminescent assay relative to control; assay type: functional
OPM-2 = test: Antiproliferative activity against human OPM2 cells assessed as cell viability at 10 uM after 48 hrs by CellTiter-Glo luminescent assay relative to control; assay type: functional
MV4-11 = test: Antiproliferative activity against human MV4-11 cells assessed as cell viability at 10 uM after 48 hrs by CellTiter-Glo luminescent assay relative to control; assay type: functional
HCT-116 = test: Antiproliferative activity against human HCT116 cells after 72 hrs by MTT assay; assay type: functional, cell-based; conditions: HCT-116, 72 h
MCF7 = test: cells; assay type: functional, cell-based; conditions: Homo sapiens, MCF7, 72 h
Jurkat = test: cells; assay type: functional, cell-based; conditions: Homo sapiens
[1] = biological target: T1, Protein deacetylase HDAC6 (Homo sapiens, UniProt Q9UBN7); test: Inhibition of N-terminal GST tagged human HDAC6 (1 to 1215 residues) expressed in baculovirus infected insect cells using RHKKAc as substrate in presence of ATP
T1 sequence (Q9UBN7 whole entry): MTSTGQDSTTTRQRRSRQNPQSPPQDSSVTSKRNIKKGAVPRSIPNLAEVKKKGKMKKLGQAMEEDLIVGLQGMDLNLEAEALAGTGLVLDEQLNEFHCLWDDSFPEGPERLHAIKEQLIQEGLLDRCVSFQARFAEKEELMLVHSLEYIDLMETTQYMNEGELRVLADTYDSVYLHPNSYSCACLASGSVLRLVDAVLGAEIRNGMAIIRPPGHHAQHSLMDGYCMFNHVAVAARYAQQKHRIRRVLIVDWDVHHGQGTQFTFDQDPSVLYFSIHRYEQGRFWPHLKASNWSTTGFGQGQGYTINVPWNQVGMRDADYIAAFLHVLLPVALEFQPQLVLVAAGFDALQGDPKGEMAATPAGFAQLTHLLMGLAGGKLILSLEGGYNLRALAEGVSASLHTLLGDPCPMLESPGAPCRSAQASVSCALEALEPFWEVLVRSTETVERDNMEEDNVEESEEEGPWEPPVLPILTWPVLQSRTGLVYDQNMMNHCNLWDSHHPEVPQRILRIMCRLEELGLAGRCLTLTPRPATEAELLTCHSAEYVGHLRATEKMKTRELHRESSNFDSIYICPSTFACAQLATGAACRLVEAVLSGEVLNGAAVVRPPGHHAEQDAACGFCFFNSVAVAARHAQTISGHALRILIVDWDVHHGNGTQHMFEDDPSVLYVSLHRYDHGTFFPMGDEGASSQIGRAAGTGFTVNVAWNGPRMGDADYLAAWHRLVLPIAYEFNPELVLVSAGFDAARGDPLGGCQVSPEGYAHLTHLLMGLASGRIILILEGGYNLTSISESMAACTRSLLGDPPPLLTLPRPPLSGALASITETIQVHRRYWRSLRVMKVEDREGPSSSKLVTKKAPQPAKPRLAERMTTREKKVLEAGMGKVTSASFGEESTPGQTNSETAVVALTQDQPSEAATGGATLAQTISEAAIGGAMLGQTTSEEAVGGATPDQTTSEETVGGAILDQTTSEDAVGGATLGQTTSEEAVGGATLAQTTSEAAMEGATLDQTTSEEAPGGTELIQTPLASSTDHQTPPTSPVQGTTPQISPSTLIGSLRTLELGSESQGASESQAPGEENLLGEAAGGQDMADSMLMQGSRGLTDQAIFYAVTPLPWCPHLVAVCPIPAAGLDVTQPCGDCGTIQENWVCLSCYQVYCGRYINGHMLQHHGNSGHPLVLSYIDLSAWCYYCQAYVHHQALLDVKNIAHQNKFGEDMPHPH

[2] = biological target: T2, Tyrosine-protein kinase JAK2 (Homo sapiens, UniProt O60674); test: Inhibition of human JAK2 using poly[Glu:Tyr] as substrate in presence of [gamma-33P]-ATP
T2 sequence (O60674 whole entry): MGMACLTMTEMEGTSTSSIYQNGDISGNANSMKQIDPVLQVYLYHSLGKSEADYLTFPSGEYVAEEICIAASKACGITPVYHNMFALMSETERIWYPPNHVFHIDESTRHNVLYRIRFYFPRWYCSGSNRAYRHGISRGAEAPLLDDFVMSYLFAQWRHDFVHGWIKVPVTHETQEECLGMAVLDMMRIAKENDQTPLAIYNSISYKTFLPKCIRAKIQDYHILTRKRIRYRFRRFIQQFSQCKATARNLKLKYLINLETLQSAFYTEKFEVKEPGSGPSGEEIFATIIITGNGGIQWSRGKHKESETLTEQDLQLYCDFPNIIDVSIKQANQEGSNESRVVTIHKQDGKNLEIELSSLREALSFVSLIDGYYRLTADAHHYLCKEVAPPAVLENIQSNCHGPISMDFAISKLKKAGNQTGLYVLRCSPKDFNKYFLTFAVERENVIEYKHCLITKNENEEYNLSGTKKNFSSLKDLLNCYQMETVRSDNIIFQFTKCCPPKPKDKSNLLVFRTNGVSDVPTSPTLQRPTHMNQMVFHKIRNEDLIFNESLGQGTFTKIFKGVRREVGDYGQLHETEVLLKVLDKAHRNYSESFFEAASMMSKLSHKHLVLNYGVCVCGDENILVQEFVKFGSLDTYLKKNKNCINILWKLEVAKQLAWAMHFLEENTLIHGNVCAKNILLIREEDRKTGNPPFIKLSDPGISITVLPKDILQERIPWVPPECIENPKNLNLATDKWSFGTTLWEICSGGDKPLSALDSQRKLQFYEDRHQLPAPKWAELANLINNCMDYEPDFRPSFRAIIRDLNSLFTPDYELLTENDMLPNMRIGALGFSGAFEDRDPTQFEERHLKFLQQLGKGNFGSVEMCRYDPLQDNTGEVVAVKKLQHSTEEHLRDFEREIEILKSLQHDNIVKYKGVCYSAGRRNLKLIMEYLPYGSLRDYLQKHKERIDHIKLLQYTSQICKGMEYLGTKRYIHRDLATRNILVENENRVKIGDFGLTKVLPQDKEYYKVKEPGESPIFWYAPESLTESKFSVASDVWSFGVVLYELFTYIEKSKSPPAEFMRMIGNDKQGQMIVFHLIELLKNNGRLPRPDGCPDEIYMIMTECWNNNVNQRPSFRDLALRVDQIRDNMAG

MDA-MB-231 = test: cells; assay type: functional, cell-based; conditions: Homo sapiens, MDA-MB-231, 72 h
[3] = biological target: T2, Tyrosine-protein kinase JAK2; test: Binding affinity to N-terminal His tagged human recombinant JAK2 (1014 to 1132 residues) expressed in Escherichia coli after 300 mins by LC/MS analysis; conditions: read-out: Kd(app)
Procedure, shortened: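 JAK2 in Tris/glycerol/urea storage buffer was exchanged into sodium phosphate/NaCl pH 7.5 and immobilized on periodate-oxidized diol silica (Schiff base, NaBH3CN, 116 h, 4 °C), then packed into a 35 × 0.5 mm column. Compounds were run at 10 μM final (50 μM for one analyte) in 20 mM ammonium acetate pH 6.8 at 20 μL/min. Detection was by SIM [M+H]+, with DMSO as void marker. Retention time was taken from the EIC peak apex, n = 3, with runs up to 300 min.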

PC-3 = test: cells; assay type: functional, cell-based; conditions: Homo sapiens, PC-3, 72 h
HEL 92.1.7 = test: cells; assay type: functional, cell-based; conditions: Homo sapiens, HEL 92.1.7, 36 h
Histone deacetylase 1 = Histone deacetylase 1 (Homo sapiens, UniProt Q13547); test: Inhibition of C-terminal FLAG His tagged full length human recombinant HDAC1 (1 to 482 residues) expressed in baculovirus infected sf21 cells using RHKKAc as substrate in presence of ATP
Histone deacetylase 1, sequence (Q13547 whole entry, the tested form may be a part): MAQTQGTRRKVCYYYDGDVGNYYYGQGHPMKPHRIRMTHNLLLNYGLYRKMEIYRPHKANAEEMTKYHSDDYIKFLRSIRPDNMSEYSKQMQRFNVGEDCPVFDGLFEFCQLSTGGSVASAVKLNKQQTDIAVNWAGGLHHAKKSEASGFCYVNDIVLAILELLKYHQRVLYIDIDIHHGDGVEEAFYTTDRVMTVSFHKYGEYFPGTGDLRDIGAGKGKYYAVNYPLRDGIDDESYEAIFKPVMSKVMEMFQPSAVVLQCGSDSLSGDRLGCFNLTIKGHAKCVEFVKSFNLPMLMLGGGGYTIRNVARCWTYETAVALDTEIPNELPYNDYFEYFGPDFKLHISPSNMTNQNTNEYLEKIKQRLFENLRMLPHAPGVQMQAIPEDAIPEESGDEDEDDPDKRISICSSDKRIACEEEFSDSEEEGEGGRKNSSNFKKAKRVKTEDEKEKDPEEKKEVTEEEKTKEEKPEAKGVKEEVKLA

HL-60 = test: Antiproliferative activity against human HL60 cells; assay type: functional, cell-based

Compound	Activity (MOLM-14)	Activity (KMS-12-BM)	Activity (OPM-2)	Activity (MV4-11)	IC50 (HCT-116)	IC50 (MCF7)	IC50 (Jurkat)	IC50 [1]	IC50 [2]	IC50 (MDA-MB-231)	Kd [3]	IC50 (PC-3)	IC50 (HEL 92.1.7)	IC50 (Histone deacetylase 1)	IC50 (HL-60)
N#CC[C@H](C1CCCC1)n1cc(-c2ncnc3[nH]ccc23)cn1 [RUXOLITINIB]	73%	59%	74%	52%											
O=C(/C=C/c1ccc(NCCCn2cc(-c3ncnc4[nH]ccc34)cn2)cc1)NO					25.3 µM	14.4 µM	> 4 µM	0.148 µM	0.502 µM	13.3 µM	0.2 µM	17 µM	> 4 µM	2.65 µM	> 10 µM
